The test system of assay [1] is Staphylococcus aureus. Nature of the assay: Antibacterial activity against methicillin-resistant Staphylococcus aureus NCTC 12493 assessed as reduction in bacterial growth incubated for 24 hrs in presence of curcumin. Format: functional.
Assay [2] relates to Pseudomonas aeruginosa. Nature of the assay: Synergistic antibacterial activity against Pseudomonas aeruginosa ATCC 27853 assessed as fractional inhibitory concentration index measured after 24 hrs in presence of curcumin by checkerboard assay. Type of assay: functional. The essentials:
(§1)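 FICI calculated from combination MICs; ≤0.5 taken as synergy and >0.5–4.0 as additive. Where an MIC was not reached, the dilution above the highest concentration tested was used in the calculation. Run in triplicate and reported as means.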

Assay [3] has as its system Staphylococcus aureus. Nature of the assay: Synergistic antibacterial activity against methicillin-resistant Staphylococcus aureus NCTC 12493 assessed as fractional inhibitory concentration index measured after 24 hrs in presence of curcumin by checkerboard assay. Format: functional. The essentials: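 FICI was derived from checkerboard MICs. Synergy was defined as FICI ≤ 0.5 and additive as FICI > 0.5−4.0. Where an MIC was not reached, the dilution above the maximum dose was used in the FICI calculation. Experiments were run in triplicate and reported as means.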

Assay [4] concerns Stenotrophomonas maltophilia. Nature of the assay: Antibacterial activity against Stenotrophomonas maltophilia SMS01 assessed as reduction in bacterial growth incubated for 24 hrs in presence of curcumin. Format: functional.
Assay [5] relates to Escherichia coli. The assay is described as follows: Antibacterial activity against Escherichia coli EC204 harboring NDM-1 assessed as reduction in bacterial growth incubated for 24 hrs in presence of curcumin. Type of assay: functional.
Assay [6] has as its system Streptococcus pyogenes. The assay is described as follows: Synergistic antibacterial activity against Streptococcus pyogenes SPY2 assessed as fractional inhibitory concentration index measured after 24 hrs in presence of curcumin by checkerboard assay. Format: functional. The essentials:
as §1

In assay [7] the test system is Stenotrophomonas maltophilia. The assay is described as follows: Antibacterial activity against Stenotrophomonas maltophilia SMB07 assessed as reduction in bacterial growth incubated for 24 hrs in presence of curcumin. Type of assay: functional.
The test system of assay [8] is Streptococcus pyogenes. Nature of the assay: Antibacterial activity against Streptococcus pyogenes SPY3 assessed as reduction in bacterial growth incubated for 24 hrs in presence of curcumin. Format: functional.
Assay [9] concerns Pseudomonas aeruginosa. Nature of the assay: Synergistic antibacterial activity against Pseudomonas aeruginosa PA14 assessed as fractional inhibitory concentration index measured after 24 hrs in presence of curcumin by checkerboard assay. Type of assay: functional. The method in brief:
as §1

The subject of assay [10] is Streptococcus pyogenes. Nature of the assay: Synergistic antibacterial activity against Streptococcus pyogenes SPY1 assessed as fractional inhibitory concentration index measured after 24 hrs in presence of curcumin by checkerboard assay. Type of assay: functional. The essentials: as §1
Assay [11] deals with Pseudomonas aeruginosa. The assay is described as follows: Antibacterial activity against Pseudomonas aeruginosa PA30 harboring VIM-2 assessed as reduction in bacterial growth incubated for 24 hrs in presence of curcumin. Format: functional.
Assay [12] relates to Acinetobacter baumannii. The assay is described as follows: Antibacterial activity against Acinetobacter baumannii AB16 harboring OXA-23 clone 2 assessed as reduction in bacterial growth incubated for 24 hrs in presence of curcumin. Format: functional.
For assay [13], the system named is Stenotrophomonas maltophilia. The assay is described as follows: Antibacterial activity against Stenotrophomonas maltophilia SMB07 assessed as reduction in bacterial growth incubated for 24 hrs in presence of polymyxin B. Type of assay: functional.
In assay [14] the test system is Acinetobacter baumannii. Nature of the assay: Antibacterial activity against Acinetobacter baumannii AB12 harboring OXA-23 assessed as reduction in bacterial growth incubated for 24 hrs in presence of polymyxin B. Type of assay: functional.
The test system of assay [15] is Stenotrophomonas maltophilia. The assay is described as follows: Potentiation of polymyxin B-induced antibacterial activity against Stenotrophomonas maltophilia NCTC 10258 assessed as fold reduction in polymyxin B MIC measured after 24 hrs in presence of polymyxin B by checkerboard assay. Type of assay: functional.
Assay [16] deals with Stenotrophomonas maltophilia. The assay is described as follows: Antibacterial activity against Stenotrophomonas maltophilia SMS01 assessed as reduction in bacterial growth incubated for 24 hrs in presence of polymyxin B. Format: functional.
In assay [17] the test system is Acinetobacter baumannii. Nature of the assay: Antibacterial activity against Acinetobacter baumannii AB14 harboring OXA-23 clone 1 assessed as reduction in bacterial growth incubated for 24 hrs in presence of polymyxin B. Format: functional.
Assay [18] relates to Staphylococcus aureus. Nature of the assay: Potentiation of polymyxin B-induced antibacterial activity against Staphylococcus aureus ATCC 25923 assessed as fold reduction in polymyxin B MIC measured after 24 hrs in presence of polymyxin B by checkerboard assay. Type of assay: functional.
For assay [19], the system named is Staphylococcus aureus. Nature of the assay: Antibacterial activity against vancomycin-intermediate resistant Staphylococcus aureus Mu50 assessed as reduction in bacterial growth incubated for 24 hrs in presence of polymyxin B. Type of assay: functional.
For assay [20], the system named is Stenotrophomonas maltophilia. Nature of the assay: Potentiation of polymyxin B-induced antibacterial activity against Stenotrophomonas maltophilia SMS01 assessed as fold reduction in polymyxin B MIC measured after 24 hrs in presence of polymyxin B by checkerboard assay. Type of assay: functional.
Assay [21] relates to Stenotrophomonas maltophilia. The assay is described as follows: Bactericidal activity against Stenotrophomonas maltophilia NCTC 102586 assessed as bacterial cell death at 0.5 fold MIC measured after 4 to 6 hrs in presence of polymyxin B at MIC by time kill assay relative to control. Type of assay: functional. Particulars: time 4-6 hrs. The method in brief: (§2)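 Time-kill in 10 mL Mueller-Hinton 2 broth, 37 °C with continuous agitation, 24 h. Inoculum was a 1/1000 dilution of a 16 h overnight culture, about 10^6 CFU/mL. Single agents at 1× MIC; combination at 1× MIC polymyxin B plus 0.5× MIC curcumin. Samples at 0, 2, 4, 6 and 24 h were serially diluted and plated on IsoSensitest agar for CFU/mL.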

Assay [22] concerns Streptococcus pyogenes. Nature of the assay: Antibacterial activity against Streptococcus pyogenes SPY3 assessed as reduction in bacterial growth incubated for 24 hrs in presence of polymyxin B. Type of assay: functional.
Assay [23] deals with Escherichia coli. Nature of the assay: Antibacterial activity against Escherichia coli EC2 harboring CTX-M-15 assessed as reduction in bacterial growth incubated for 24 hrs in presence of polymyxin B. Type of assay: functional.
Assay [24] relates to Pseudomonas aeruginosa. Nature of the assay: Bactericidal activity against Pseudomonas aeruginosa ATCC 27853 assessed as bacterial cell death at 0.5 fold MIC measured after 4 to 6 hrs in presence of polymyxin B at MIC by time kill assay relative to control. Type of assay: functional. Conditions: time 4-6 hrs. The essentials: as §2
The subject of another assay is Enterococcus faecalis. Nature of the assay: Potentiation of polymyxin B-induced antibacterial activity against Enterococcus faecalis ATCC 29212 assessed as fold reduction in polymyxin B MIC measured after 24 hrs in presence of polymyxin B by checkerboard assay.

The MIC is the lowest concentration found to suppress growth. Regarding `CC[C@H](C)CCCCC(=O)N[C@@H](CCN)C(=O)N[C@H](C(=O)N[C@@H](CCN)C(=O)N[C@H]1CCNC(=O)[C@H]([C@@H](C)O)NC(=O)[C@H](CCN)NC(=O)[C@H](CCN)NC(=O)[C@H](CC(C)C)NC(=O)[C@@H](Cc2ccccc2)NC(=O)[C@H](CCN)NC1=O)[C@@H](C)O.O=S(=O)(O)O`, the MIC in the assay with Staphylococcus aureus [1] stood at 0.79 µM; in assay [4], 0.024 µM; with Escherichia coli [5], 0.024 µM; in assay [7], 0.0313 µM; with Streptococcus pyogenes [8], 0.79 µM; with Pseudomonas aeruginosa [11], 0.19 µM. Further, in the assay on Acinetobacter baumannii [12], the MIC worked out at 0.012 µM. Further, the “fractional inhibitory concentration index (FICI)” value with Pseudomonas aeruginosa [2] is 0.079; in the assay on Staphylococcus aureus [3], 0.031; in the assay on Streptococcus pyogenes [6], 0.188; in the assay on Pseudomonas aeruginosa [9], 0.023; with Streptococcus pyogenes [10], 0.094.
Regarding `COc1cc(/C=C/C(=O)CC(=O)/C=C/c2ccc(O)c(OC)c2)ccc1O` [CURCUMIN], the MIC in [13] worked out at 22 µM; with Acinetobacter baumannii [14], 87 µM; in [16], 22 µM; with Acinetobacter baumannii [17], 174 µM; with Staphylococcus aureus [19], 43 µM; in the assay on Streptococcus pyogenes [22] it was 43 µM. Besides, the MIC in the assay on Escherichia coli [23] is 43 µM. The “fold change (FC)” value (in assay [15]; in the assay on Staphylococcus aureus [18]; in [20]; in the assay on Enterococcus faecalis) was 3 throughout. In addition, the Activity (in assay [21]; with Pseudomonas aeruginosa [24]) was 100% in each case.

Source of the values: ChEMBL document CHEMBL4715738, “In Vitro Antibacterial Activity of Curcumin-Polymyxin B Combinations against Multidrug-Resistant Bacteria Associated with Traumatic Wound Infections” (J Nat Prod, 2016).
